TRPC4 agonist: TRPC4 (mouse) channel activation. hit rate 0.49% among 310,000. B-score at 10 µM. HEK293 TRPC4beta/mu-opioid, Fluo4 calcium fluorescence; active compounds read high. Q9QUQ5;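 active = B-score above 5 SD of library B-scores, and initial fluorescence ratio not above library mean plus 5 SD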;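 also: positive B-score marks a calcium rise read as TRPC4 activation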
Target sequence (Q9QUQ5 whole entry, looked up): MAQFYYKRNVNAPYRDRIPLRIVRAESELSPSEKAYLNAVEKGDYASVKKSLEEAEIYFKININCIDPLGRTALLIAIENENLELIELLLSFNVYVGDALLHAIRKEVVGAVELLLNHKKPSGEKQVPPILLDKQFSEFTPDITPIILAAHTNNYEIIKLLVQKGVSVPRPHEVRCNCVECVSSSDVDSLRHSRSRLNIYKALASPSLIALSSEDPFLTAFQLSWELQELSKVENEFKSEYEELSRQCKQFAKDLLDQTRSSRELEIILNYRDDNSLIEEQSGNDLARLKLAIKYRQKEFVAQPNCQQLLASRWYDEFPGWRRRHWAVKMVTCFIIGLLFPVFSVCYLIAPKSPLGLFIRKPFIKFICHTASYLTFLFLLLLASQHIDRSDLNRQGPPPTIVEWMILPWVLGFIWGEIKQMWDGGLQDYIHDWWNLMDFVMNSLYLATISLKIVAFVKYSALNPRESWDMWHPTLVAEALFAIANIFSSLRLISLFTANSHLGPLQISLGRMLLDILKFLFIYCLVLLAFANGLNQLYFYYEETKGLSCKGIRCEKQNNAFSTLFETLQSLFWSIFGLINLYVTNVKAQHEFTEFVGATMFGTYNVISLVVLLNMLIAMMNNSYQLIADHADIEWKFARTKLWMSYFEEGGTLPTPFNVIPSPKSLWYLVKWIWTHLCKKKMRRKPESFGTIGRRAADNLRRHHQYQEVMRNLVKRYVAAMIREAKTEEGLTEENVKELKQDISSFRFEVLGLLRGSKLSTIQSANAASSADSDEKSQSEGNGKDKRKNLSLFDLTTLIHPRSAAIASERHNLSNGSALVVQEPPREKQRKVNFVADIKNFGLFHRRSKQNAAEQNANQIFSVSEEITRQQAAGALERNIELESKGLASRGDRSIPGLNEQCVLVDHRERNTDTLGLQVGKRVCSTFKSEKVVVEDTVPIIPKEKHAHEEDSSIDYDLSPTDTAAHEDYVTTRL
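Material: TRPC4beta and mu-opioid receptor HEK293 stable cells | Incubation: 45 min room-temperature Fluo4 loading, 110 s read | Detection: Kinetic Fluo4 calcium fluorescence | Measure: Integrated baseline-normalised fluorescence ratio, converted to per-well B score | Benchmarks: Low control buffer alone, high control maximal DAMGO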
TRPC4 block: inhibitors of mouse TRPC4 channel | HEK293 TRPC4beta/mu-opioid, DAMGO-evoked Fluo4 calcium flux; active compounds read low | B-score at 10 µM | hit rate 0.39% among 300,000 | Q9QUQ5;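 active = B-score over 3 SD under the library average, no early fluorescence shift, positive overall ratio signal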
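Test system – stable TRPC4beta/mu-opioid receptor HEK293 cells · Probe or stimulus – DAMGO, a submaximal dose followed by a maximal one · Dosing – one concentration per compound · Signal – Fluo4 calcium fluorescence by kinetic imaging, 5 s 1 Hz baseline · Evaluation – per-well B score of integrated baseline-normalized Fluo4 ratio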
TRPC4 PAM: allosteric potentiators of mouse TRPC4 channel | B-score at 10 µM | hit rate 0.42% among 310,000 | AID 2227 | HEK293 TRPC4beta/mu-opioid, DAMGO EC20, Fluo-4 Ca2+ flux; active compounds read high | Q9QUQ5;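 active = B-score of calcium response area above 5 SD of library B-scores, with initial fluorescence ratio within 5 SD of library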;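 also: B-score of integrated fluorescence ratio over time as area under calcium response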
Platelet DG rel: modulates dense granule release in human platelets; human platelet-rich plasma, SFLLRN dense granule ATP release, luminescence; inhibition, %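 (compounds screened at 7.5 µM in platelet-rich plasma)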; hit rate 0.22% among 300,000; AID 1663;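 active = mean replicate score, as percent of positive control, at or above 50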
TRPC6 inhibitor: mouse TRPC6 channel inhibition; HEK293-TRPC6, membrane potential dye, ACh-evoked depolarization; active compounds read low; B-score at 10 µM; hit rate 1.1% among 310,000; AID 2553;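 active = B-score under library mean minus 3 SD, initial fluorescence not abnormally high, positive integrated signal ratio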;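 also: B-score derived from integrated fluorescence ratio over the kinetic read; more negative B-score means stronger inhibition of depolarization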
TRPC6 activator: activates the mouse TRPC6 cation channel; Q61143; AID 2550; HEK293-TRPC6 membrane potential dye fluorescence; active compounds read high; B-score at 10 µM; hit rate 0.13% among 310,000;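 active = B-score of the integrated fluorescence ratio above library mean plus 3 SD, and starting fluorescence ratio within library mean plus 5 SD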;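 also: higher score means more depolarization so channel activation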
TRPC4 sel inh 2: second check of whether TRPC6 inhibitors also affect mouse TRPC4. shares compounds with TRPC6 inhibitor. HEK293 TRPC4/MOR, membrane potential dye fluorescence; channel activated by saturating DAMGO dose. inhibition, % at 10 µM. hit rate 42% among 920. AID 2776;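 active = compounds whose fluorescence signal differed from control wells by over 3 SD, either direction, in both duplicate plates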
TRPC4 spec: mouse TRPC4 off-target activity of TRPC6 inhibitors. hit rate 61% among 920. HEK293 TRPC4/mu-opioid, membrane potential fluorescence. activity change, negative = inhibition, % at 10 µM. AID 2777. shares compounds with TRPC6 inhibitor;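 active = rise or fall in signal beyond 3 SD of buffer-only wells in both replicate plates, either sign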;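 also: integrated kinetic ratio of fluorescence range over baseline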
HEK293 MPD ctr 2-1: parental HEK293 nonspecific activity of TRPC6 inhibitors, second screen. shares compounds with TRPC6 inhibitor. parental HEK293 membrane potential dye fluorescence; maximal acetylcholine challenge after compound addition. signal change vs control, % at 10 µM. hit rate 31% among 920;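 active = membrane potential signal moving either way by over 3 SD of the maximum-effect control, in both duplicate plates, meaning non-specific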
HEK293 MPD ctr-1: parental HEK293 nonspecific activity of TRPC6 inhibitors. shares compounds with TRPC6 inhibitor. parental HEK293 membrane potential dye fluorescence. membrane potential signal change, % at 10 µM. hit rate 60% among 920;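 active = membrane potential signal shifting up or down by more than 3 SD of buffer-only wells, on both duplicate plates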
HEK293 MPD ctr-2: counter-screen for TRPC6 modulators: effect in parental HEK293 cells; shares compounds with TRPC6 inhibitor; membrane potential dye fluorescence; membrane potential signal change, % at 10 µM; hit rate 51% among 2,400;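 active = membrane potential signal moves up or down beyond 5 SD from buffer-only wells, on both duplicate plates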
HEK293 MPD ctr 2-2: second counter-screen for TRPC6 modulators: effect in parental HEK293 cells; shares compounds with TRPC6 inhibitor; membrane potential dye fluorescence; after compound, maximal acetylcholine stimulation; inhibition, % at 10 µM; hit rate 14% among 2,400; AID 488926;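 active = membrane potential signal drops by more than 5 SD from the mean control signal, in both duplicate plates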;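 also: plate controls were acetylcholine ECmax control wells for no effect and buffer only wells for full effect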
TRPC4 ctr mod: selectivity of TRPC6 modulators against mouse TRPC4. shares compounds with TRPC6 inhibitor. hit rate 69% among 2,400. HEK293 TRPC4/mu-opioid, membrane potential fluorescence. percent change from control (negative = decrease, positive = increase), % at 10 µM;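 active = membrane potential signal moved up or down beyond 5 SD of buffer control wells, in both duplicate plates, actives on both sides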;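 also: plate controls were assay buffer wells for no effect and DAMGO maximal-effect wells for full effect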
TRPC4/MOR inh 2: second selectivity test of TRPC6 modulators against mouse TRPC4; shares compounds with TRPC6 inhibitor; HEK293 TRPC4/mu-opioid, membrane potential dye fluorescence; stimulated with maximal-effect DAMGO; inhibition, % at 10 µM; hit rate 55% among 2,400; AID 488928;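 active = drop in membrane potential signal beyond 5 SD of the control wells in both duplicate plates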;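 also: TRPC4 counter screen for TRPC6 hits run under conditions tuned for TRPC6 not TRPC4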
TRPC6 block conf: mouse TRPC6 inhibitor confirmation; shares compounds with TRPC6 inhibitor; hit rate 43% among 3,300; inhibition, % at 10 µM; AID 488960; HEK293-TRPC6, membrane potential dye, ACh-evoked depolarization;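 active = fluorescence ratio falls more than 5 SD below the full-stimulation control mean, in both duplicate runs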;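 also: integrated fluorescence ratio of peak minus minimum over baseline after agonist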
TRPC6 act confirm: confirmation of mouse TRPC6 activators. hit rate 11% among 2,800. activation, % at 10 µM. shares compounds with TRPC6 inhibitor. AID 488961. HEK293-TRPC6 membrane potential dye fluorescence, FDSS;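 active = ratio signal rise beyond 5 SD above unstimulated control wells' mean, seen in both duplicate runs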;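 also: plate controls were buffer EC0 wells for no effect and acetylcholine ECmax response for full effect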
* marks the source's active call; other numbers are inactive results; i = inactive; ? = inconclusive; / = no result given. The list is not random: actives were taken first. Their share in the collection is about 2.5%.

SMILES	TRPC4 agonist	TRPC4 block	TRPC4 PAM	Platelet DG rel	TRPC6 inhibitor	TRPC6 activator	HEK293 MPD ctr-2	HEK293 MPD ctr 2-2	TRPC4 ctr mod	TRPC4/MOR inh 2	TRPC6 block conf	TRPC6 act confirm	others
CC(=O)c1cccc(Nc2cc(C)nc3c(C)cccc23)c1	i	i	i	17.9	-5.39*	i	-122.5%*	57.0%*	-26.0%*	52.5%*	52.5%*	i
O=C(Nc1ccc(C2=NCCN2)cc1)c1ccc(C(=O)Nc2ccc(C3=NCCN3)cc2)c(Cl)c1	i	i	i	-11.3	i	15.8*	307.0%*	i	54.0%*	i	i	154.5%*
CCOC(=O)c1nc2cc3n(c(C)c-2c1C)C(C)C(CC)=C3C (stereo unspecified)	i	i	i	10.8	-6.54*	i	157.5%*	173.5%*	24.0%*	34.0%*	52.0%*	i
CCOC(=O)c1cc2c(=O)n3cccc(C)c3nc2n(CCOC)c1=NC(C)=O	i	i	i	5.4	i	i	/	/	/	/	/	/
Cc1cc(C)nc(NC2=NC3CCCCC3N2)n1 (stereo unspecified)	i	i	i	7.5	-8.95*	i	191.5%*	127.5%*	-10.0%*	53.5%*	56.5%*	i
C[C@]12CCC[C@H](O1)c1c(cc3c(c1O)C(=O)c1c(O)cc(O)cc1C3=O)O2	i	i	i	0.4	i	12.6*	274.0%*	i	58.5%*	i	i	91.0%*
COc1ccc(C(=O)c2coc3ccc(O)c(CN(C)C)c23)cc1	i	i	i	28.6	-5.26*	i	i	i	9.0%*	55.5%*	i	i
Cn1cc(C(=O)N/N=C/C2=C(N3CCOCC3)C(=C\c3ccccc3)/CC2)ccc1=O	i	i	i	-10.8	i	i	/	/	/	/	/	/
CN(C)c1nc(N)c(C(=O)N=C(N)N)nc1Cl	i	i	i	-4.0	-7.34*	i	/	/	/	/	i	i	TRPC4 sel inh 2=i;TRPC4 spec=-23.7%*;HEK293 MPD ctr 2-1=i;HEK293 MPD ctr-1=-364.0%*
COc1ccc(CCNC(=O)c2cc3c(=O)n4cccc(C)c4nc3n(CCCN3CCOCC3)c2=N)cc1	i	i	i	-1.5	i	i	/	/	/	/	/	/
CCC(=O)N/N=C/c1ccc(-c2ccc([N+](=O)[O-])cc2)o1	i	i	i	0.1	i	i	/	/	/	/	/	/
COC(=O)CSc1cccc2c1C(=O)CC2c1ccccc1 (stereo unspecified)	i	i	i	1.3	-7.69*	i	/	/	/	/	i	/	TRPC4 sel inh 2=i;TRPC4 spec=1.9%*;HEK293 MPD ctr 2-1=i;HEK293 MPD ctr-1=3.3%*
Cc1ccc(Nc2nc(N3CCOCC3)c3ccccc3n2)cc1	i	i	i	?	-5.26*	i	i	i	-21.5%*	55.0%*	i	i
CCC1=[N+](C)c2cccc3cccc(c23)N1C	i	i	i	3.4	-5.98*	i	-343.5%*	i	-52.5%*	47.0%*	42.5%*	i
COc1ccc(NC(=O)Nc2nnc(Cc3ccc(F)cc3)s2)cc1	i	i	i	-1.7	i	i	/	/	/	/	/	/
O=C(OCc1nnc(-c2ccccc2)o1)c1ccc(Cl)cc1	i	i	i	7.1	i	i	/	/	/	/	/	/
CCN(CC)C1CCN(C(=O)CCc2nnc(CCCCc3ccccc3)o2)C1 (stereo unspecified)	i	i	i	3.6	-5.18*	i	i	i	i	i	i	i
CN(C)c1cc(NC(=O)CNC(C)(C)C)c2ccccc2n1	i	i	i	14.4	-9.17*	i	-191.5%*	i	-35.5%*	50.0%*	i	i
CN(CCOc1ccccc1)CC(=O)Nc1cccc(C#N)c1	i	i	i	15.1	i	i	/	/	/	/	/	/
COc1ccc(CCC(=O)NC(C)c2ccccc2)cc1OC (stereo unspecified)	i	i	i	0.2	i	i	/	/	/	/	/	/
Brc1ccc(-c2noc3c2-c2nc(C4CCCCC4)sc2CC3)cc1	i	i	i	-7.0	i	i	/	/	/	/	/	/
CCN(CC)CCNc1c2c(c(C#N)c3nc4ccccc4n13)CCCC2	i	i	i	-4.2	-5.06*	i	i	i	-18.0%*	36.5%*	42.5%*	i
CN(C)CCCN(C(=O)c1ccco1)c1nc2c(F)cc(F)cc2s1	i	i	i	3.2	-7.14*	i	-158.5%*	i	-34.0%*	82.0%*	51.5%*	i
COCCCNc1nc2cc(OC)c(OC)cc2c2nc(-c3ccccc3)nn12	i	i	i	8.2	i	i	/	/	/	/	/	/

Screens (PubChem)
